# Assay results: ChEMBL document CHEMBL1155553, “Design and synthesis of alpha-ketoamides as cathepsin S inhibitors with potential applications against tumor invasion and angiogenesis” (J Med Chem, 2010)
# Active and inactive are the calls of the source. The rule behind the calls is not given here.
# Test system: not listed separately
# Assay: Antiinvasive activity in human CL1-5 cells assessed as cellular migration after 24 hrs by fluorescence assay relative to control
# Type: functional
# Parameters: concentration or dose not given beside the values
# Conditions: not given
row,Structure (SMILES),Activity [%]
1,CCOC(=O)CNC(=O)C(=O)C(COCc1ccccc1)NC(=O)[C@H](CC1CCCCC1)NC(=O)c1cc(Br)ccc1NC(=O)OC(C)(C)C (some centres undefined),76
2,CCCCCC1OC(=O)C(C(=O)N[C@@H](CC2CCCCC2)C(=O)NC(COCc2ccccc2)C(=O)C(=O)NCC(=O)OC)=CC1C (some centres undefined),119
3,CCOC(=O)CNC(=O)C(=O)C(COCc1ccccc1)NC(=O)[C@H](CC1CCCCC1)NC(=O)N1CCOCC1 (some centres undefined),51
4,CCOC(=O)CNC(=O)C(=O)C(COCc1ccccc1)NC(=O)[C@H](CC1CCCCC1)NC(=O)c1cc(OC)ccc1[N+](=O)[O-] (some centres undefined),95
5,CCOC(=O)CNC(=O)C(=O)C(COCc1ccccc1)NC(=O)[C@H](CC1CCCCC1)NC(=O)c1ccc(Cl)c(N)c1 (some centres undefined),68
6,CCOC(=O)CNC(=O)C(=O)C(COCc1ccccc1)NC(=O)[C@H](CC1CCCCC1)NC(=O)c1ccc([N+](=O)[O-])s1 (some centres undefined),64

# Target: Cathepsin B (Homo sapiens) (UniProt P07858)
# Assay: Inhibition of cathepsin B assessed as proteolytic activity at 40 nM by fluorimetric assay
# Parameters: Activity: scale not given: the % may be the effect or the level left
# Conditions: not given
Structure (SMILES),inhibition [%],Activity [%]
CC(C)C[C@H](NC(=O)[C@H]1O[C@@H]1C(=O)O)C(=O)NCCCCN=C(N)N,75,
CCOC(=O)CNC(=O)C(=O)C(COCc1ccccc1)NC(=O)[C@H](CC1CCCCC1)NC(=O)N1CCOCC1 (some centres undefined),,102

# Test system: HUVEC
# Assay: Cytotoxicity against HUVEC by MTT assay
# Type: cell-based
# Conditions: Homo sapiens
# In short: (§1)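 Overall cytotoxicity measured by MTT proliferation assay, compounds tested at concentrations up to 50 μM.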
row,Structure (SMILES),IC50 [nM]
1,CCOC(=O)CNC(=O)C(=O)C(COCc1ccccc1)NC(=O)[C@H](CC1CCCCC1)NC(=O)N1CCOCC1 (some centres undefined),> 50000
2,CCOC(=O)CNC(=O)C(=O)C(COCc1ccccc1)NC(=O)[C@H](CC1CCCCC1)NC(=O)c1cc(OC)ccc1[N+](=O)[O-] (some centres undefined),39000
3,CCOC(=O)CNC(=O)C(=O)C(COCc1ccccc1)NC(=O)[C@H](CC1CCCCC1)NC(=O)c1ccc(Cl)c(N)c1 (some centres undefined),> 50000
4,CCOC(=O)CNC(=O)C(=O)C(COCc1ccccc1)NC(=O)[C@H](CC1CCCCC1)NC(=O)c1ccc([N+](=O)[O-])s1 (some centres undefined),48000

# Target: T1, Cathepsin S (Homo sapiens, UniProt P25774)
# Assay: Competitive inhibition of human recombinant cathepsin S expressed in Escherichia coli BL21 (DE3) after 15 mins by Lineweaver-Burke plot analysis
# Conditions: not given
# Target sequence in this assay (P25774 115-331 limits assumed): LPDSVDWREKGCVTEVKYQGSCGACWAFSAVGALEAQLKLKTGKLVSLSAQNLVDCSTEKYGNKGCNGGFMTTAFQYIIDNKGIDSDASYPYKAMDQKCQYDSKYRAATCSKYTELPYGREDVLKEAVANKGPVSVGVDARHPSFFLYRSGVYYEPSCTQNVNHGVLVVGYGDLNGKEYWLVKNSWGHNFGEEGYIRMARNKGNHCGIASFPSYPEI
row,Structure (SMILES),inhibition
1,CCOC(=O)CNC(=O)C(=O)C(COCc1ccccc1)NC(=O)[C@H](CC1CCCCC1)NC(=O)N1CCOCC1 (some centres undefined),Active

# Test system: HUVEC
# Assay: Antiinvasive activity in VEGF-stimulated HUVEC assessed as cellular migration after 24 hrs by fluorescence assay relative to control
# Type: functional, Homo sapiens
# Parameters: concentration or dose not given beside the values
# Conditions: not given
row,Structure (SMILES),Activity [%]
1,CCOC(=O)CNC(=O)C(=O)C(COCc1ccccc1)NC(=O)[C@H](CC1CCCCC1)NC(=O)c1cc(Br)ccc1NC(=O)OC(C)(C)C (some centres undefined),86
2,CCCCCC1OC(=O)C(C(=O)N[C@@H](CC2CCCCC2)C(=O)NC(COCc2ccccc2)C(=O)C(=O)NCC(=O)OC)=CC1C (some centres undefined),99
3,CCOC(=O)CNC(=O)C(=O)C(COCc1ccccc1)NC(=O)[C@H](CC1CCCCC1)NC(=O)N1CCOCC1 (some centres undefined),87
4,CCOC(=O)CNC(=O)C(=O)C(COCc1ccccc1)NC(=O)[C@H](CC1CCCCC1)NC(=O)c1cc(OC)ccc1[N+](=O)[O-] (some centres undefined),98
5,CCOC(=O)CNC(=O)C(=O)C(COCc1ccccc1)NC(=O)[C@H](CC1CCCCC1)NC(=O)c1ccc(Cl)c(N)c1 (some centres undefined),46
6,CCOC(=O)CNC(=O)C(=O)C(COCc1ccccc1)NC(=O)[C@H](CC1CCCCC1)NC(=O)c1ccc([N+](=O)[O-])s1 (some centres undefined),56

# Test system: not listed separately
# Assay: Cytotoxicity against human CL1-5 cells by MTT assay
# Type: cell-based
# Conditions: not given
# In short: as §1
row,Structure (SMILES),IC50 [nM]
1,CCOC(=O)CNC(=O)C(=O)C(COCc1ccccc1)NC(=O)[C@H](CC1CCCCC1)NC(=O)CC(c1ccccc1)(c1ccccc1)c1ccccc1 (some centres undefined),> 50000
2,CCOC(=O)CNC(=O)C(=O)C(COCc1ccccc1)NC(=O)[C@H](CC1CCCCC1)NC(=O)N1CCOCC1 (some centres undefined),> 50000
3,CCOC(=O)CNC(=O)C(=O)C(COCc1ccccc1)NC(=O)[C@H](CC1CCCCC1)NC(=O)c1cc(OC)ccc1[N+](=O)[O-] (some centres undefined),> 50000
4,CCOC(=O)CNC(=O)C(=O)C(COCc1ccccc1)NC(=O)[C@H](CC1CCCCC1)NC(=O)c1ccc(Cl)c(N)c1 (some centres undefined),> 50000
5,CCOC(=O)CNC(=O)C(=O)C(COCc1ccccc1)NC(=O)[C@H](CC1CCCCC1)NC(=O)c1ccc([N+](=O)[O-])s1 (some centres undefined),> 50000

# Target: Procathepsin L (Homo sapiens) (UniProt P07711)
# Sequence (P07711 114-333 limits assumed): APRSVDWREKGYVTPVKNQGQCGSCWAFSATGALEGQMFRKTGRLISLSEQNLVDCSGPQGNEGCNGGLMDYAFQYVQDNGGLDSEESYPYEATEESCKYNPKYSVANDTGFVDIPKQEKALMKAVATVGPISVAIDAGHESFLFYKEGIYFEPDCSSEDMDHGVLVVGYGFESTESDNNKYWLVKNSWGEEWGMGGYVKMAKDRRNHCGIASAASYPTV
# Assay: Inhibition of cathepsin L assessed as proteolytic activity at 40 nM by fluorimetric assay
# Parameters: Activity: scale not given: the % may be the effect or the level left
# Conditions: not given
Structure (SMILES),inhibition [%],Activity [%]
CC(C)C[C@H](NC(=O)[C@H]1O[C@@H]1C(=O)O)C(=O)NCCCCN=C(N)N,-1.3,
CCOC(=O)CNC(=O)C(=O)C(COCc1ccccc1)NC(=O)[C@H](CC1CCCCC1)NC(=O)N1CCOCC1 (some centres undefined),,3.2

# Target: T1, Cathepsin S
# Assay: Inhibition of human recombinant cathepsin S expressed in Escherichia coli BL21 (DE3) after 10 mins by fluorescence assay
# Conditions: not given
# Target sequence in this assay (P25774 whole entry): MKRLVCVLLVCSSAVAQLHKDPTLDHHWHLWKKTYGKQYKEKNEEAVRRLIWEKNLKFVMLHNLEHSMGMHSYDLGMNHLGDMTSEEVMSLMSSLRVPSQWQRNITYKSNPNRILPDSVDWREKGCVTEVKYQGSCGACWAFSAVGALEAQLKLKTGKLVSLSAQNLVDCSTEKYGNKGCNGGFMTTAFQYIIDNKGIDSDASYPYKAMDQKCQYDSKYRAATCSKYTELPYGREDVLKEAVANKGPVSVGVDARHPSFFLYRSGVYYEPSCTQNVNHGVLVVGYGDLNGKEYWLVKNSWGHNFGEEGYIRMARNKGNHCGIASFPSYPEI
row,Structure (SMILES),IC50 [nM]
1,CCOC(=O)CNC(=O)C(=O)C(COCc1ccccc1)NC(=O)[C@H](CC1CCCCC1)NC(=O)CC(c1ccccc1)(c1ccccc1)c1ccccc1 (some centres undefined),> 100
2,CCOC(=O)CNC(=O)C(=O)C(COCc1ccccc1)NC(=O)[C@H](CC1CCCCC1)NC(=O)c1cc(Br)ccc1NC(=O)OC(C)(C)C (some centres undefined),23.8
3,CCOC(=O)CNC(=O)C(=O)C(COCc1ccccc1)NC(=O)[C@H](CC1CCCCC1)NC(=O)CCC(=O)c1ccc2ccc3cccc4ccc1c2c34 (some centres undefined),> 100
4,CCCCCC1OC(=O)C(C(=O)N[C@@H](CC2CCCCC2)C(=O)NC(COCc2ccccc2)C(=O)C(=O)NCC(=O)OC)=CC1C (some centres undefined),42.3
5,CCOC(=O)CNC(=O)C(=O)C(COCc1ccccc1)NC(=O)[C@H](CC1CCCCC1)NC(=O)N1CCOCC1 (some centres undefined),4.4
6,CCOC(=O)CNC(=O)C(=O)C(COCc1ccccc1)NC(=O)[C@H](CC1CCCCC1)NC(=O)c1cc(OC)ccc1[N+](=O)[O-] (some centres undefined),3.1
7,CCOC(=O)CNC(=O)C(=O)C(COCc1ccccc1)NC(=O)[C@H](CC1CCCCC1)NC(=O)c1ccc(Cl)c(N)c1 (some centres undefined),2.1
8,CCOC(=O)CNC(=O)C(=O)C(COCc1ccccc1)NC(=O)[C@H](CC1CCCCC1)NC(=O)c1ccc([N+](=O)[O-])s1 (some centres undefined),10.3
